Laboratory results: paper PMC7330163 (Pharmacology Research & Perspectives, 2020)
pEC50: −log10 of the molar value.

What was measured:
[1] = man, therapeutic dose of 10 mg; clinical trials ref 19; cited from earlier work
[2] = system: hepatic OATP transporters; conditions: partitions into liver by passive diffusion; cited from earlier work
[3] = system: total P450; assay: Total P450 concentration in liver microsomes of the 4-week dog toxicity study; type: in vivo, Beagle dog; conditions: 4 weeks
Outline: (§1)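 Microsomes were made from pooled liver (1.5–2 g per dose group) of 4-week toxicity studies, including vehicle controls. Tissue homogenised in ice-cold 50 mmol/L Tris-HCl pH 7.4 with 250 mmol/L sucrose, spun at 9000 g then 100 000 g (4°C), and the pellet washed in 100 mmol/L pyrophosphate pH 7.25 with 1 mmol/L EDTA. Total P450 by carbon monoxide spectrophotometric assay.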

[4] = system: CYP3A4; assay: Induction of P450 enzyme activity in human hepatocytes; type: cell-based; conditions: up to 10 µmol/L
Outline: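 Three batches of human hepatocyte monolayers were exposed for 48–89 h to test compound (DMSO stock diluted 1000-fold), with medium and fresh drug or vehicle renewed every 24 h; rifampicin and omeprazole as positive controls. Cells then washed with MEM, held 10 min at 37°C, and incubated with 200 µmol/L nifedipine for 2 h at 37°C, 5% CO2, as CYP3A4 activity marker.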

[5] = system: Cyp2c6; assay: Taqman mRNA upregulation in rat liver, 4-week toxicity study; type: in vivo, Sprague-Dawley rat; conditions: 4-week study
Outline: (§2)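 Livers came from satellite-group rats of both sexes (n = 5–6) in the 4-week study, dosed once daily at 0, 50, 150, 450 or 1500 mg/kg in modified gelatine. Transcripts quantified by comparative Ct, normalised to 18S and to vehicle-treated controls; fold change = 2−ΔΔCT.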

[6] = system: Cyp3a1; assay: Taqman mRNA upregulation in rat liver, 8-day mechanistic follow-up study; type: in vivo, Sprague-Dawley rat; conditions: male rats, 8-day follow-up study, relative to vehicle control
Outline: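 Male Sprague-Dawley rats (n = 4) were given 0, 5, 15 or 50 mg/kg daily for 8 days as a suspension in modified gelatine. Liver transcripts were normalised to 18S and to vehicle-treated rats by the ΔΔCT method; fold = 2−ΔΔCT.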

[7] = system: CYP1A2; assay: Induction of P450 mRNA in human hepatocytes; type: cell-based; conditions: up to 10 µmol/L
Outline: (§3)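 Three human hepatocyte batches were cultured as monolayers and treated for 48–89 h with test compound, diluted 1000-fold from DMSO stock, or vehicle. Medium with fresh drug renewed every 24 h; rifampicin and omeprazole served as positive controls. CYP mRNA then measured.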

[8] = cited from earlier work
[9] = Single-dose oral pharmacokinetics in rat; type: in vivo; conditions: Sprague-Dawley, plasma
[10] = system: Cyp3a2; assay: Taqman mRNA upregulation in rat liver, 4-week toxicity study; type: in vivo, Sprague-Dawley rat; conditions: male rats, 4-week study
Outline: as §2

[11] = molecular target: T1, human pregnane X receptor (Homo sapiens, UniProt O75469); assay: PXR reporter-gene assay in green monkey kidney CV-1 cells; type: cell-based
T1 sequence (O75469 1-434): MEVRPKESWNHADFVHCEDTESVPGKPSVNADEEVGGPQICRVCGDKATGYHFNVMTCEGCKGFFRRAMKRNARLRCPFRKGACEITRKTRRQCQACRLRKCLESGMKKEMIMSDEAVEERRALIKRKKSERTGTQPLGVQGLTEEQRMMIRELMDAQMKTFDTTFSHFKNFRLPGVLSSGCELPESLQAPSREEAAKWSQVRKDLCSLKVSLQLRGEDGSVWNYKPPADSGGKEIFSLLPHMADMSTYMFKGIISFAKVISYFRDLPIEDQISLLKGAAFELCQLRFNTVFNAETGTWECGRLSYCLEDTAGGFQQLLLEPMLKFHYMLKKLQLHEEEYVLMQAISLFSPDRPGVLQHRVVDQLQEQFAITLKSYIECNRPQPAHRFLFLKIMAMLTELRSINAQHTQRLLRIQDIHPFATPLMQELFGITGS
Outline: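 CV-1 cells were grown 3 days in DMEM/F12 with charcoal-treated FBS, then seeded at 25 000/well and lipofected with hPXR expression vector (0.1 ng), CYP3A4-luciferase reporter (20 ng) and β-galactosidase vector (60 ng). After 24 h, cells were treated 24 h in triplicate with 0.03–30 µmol/L test compound or rifampicin in delipidated charcoal-treated FBS medium. Luciferase normalised to β-galactosidase, expressed as fold over DMSO.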

[12] = system: total P450; assay: Total P450 concentration in liver microsomes of the 4-week rat toxicity study; type: in vivo, Sprague-Dawley rat; conditions: 4 weeks
Outline: as §1

[13] = system: CYP3A4; assay: Induction of P450 mRNA in human hepatocytes; type: cell-based; conditions: 10 µmol/L
Outline: as §3

increase in CYP3A4 enzyme activity [4]: fivefold
Upregulation of Cyp3a1 mRNA ([6]; 5 mg/kg daily): 1.66 ± 0.75
Upregulation of Cyp3a1 mRNA ([6]; 15 mg/kg daily): 2.53 ± 2.02
Upregulation of Cyp3a1 mRNA ([6]; 50 mg/kg daily): 6.04 ± 3.00
change in CYP1A2 mRNA expression [7]: No change
AUC ([9]; female, 3 mg/kg): 18400 ng·h/mL
Cmax ([9]; female, 3 mg/kg): 850 ng/mL
Tmax ([9]; female, 3 mg/kg): 8 h
bioavailability ([9]; female, 3 mg/kg): 62%
AUC ([9]; male, 3 mg/kg): 3240 ng·h/mL
Cmax ([9]; male, 3 mg/kg): 380 ng/mL
Tmax ([9]; male, 3 mg/kg): 6 h
bioavailability ([9]; male, 3 mg/kg): 53%
AUC ([9]; male, 30 mg/kg): 97400 ng·h/mL
Cmax ([9]; male, 30 mg/kg): 7300 ng/mL
Tmax ([9]; male, 30 mg/kg): 16 h
pEC50 [11]: 5.92
increase in CYP3A4 mRNA vs DMSO control [13]: about 11 fold
Structure (SMILES): CCCNS(=O)(=O)Nc1ncnc(OCCOc2ncc(Br)cn2)c1-c1ccc(Br)cc1 [macitentan]
plasma exposure (AUC0‐24h) [1]: 5400 ng·h/mL
substrate of hepatic OATP transporters [2]: not a substrate of hepatic OATP transporters
P450 (total, liver microsomes) ([3]; female dogs, macitentan 5 mg/kg daily): 0.63 nmol/mg
P450 (total, liver microsomes) ([3]; female dogs, macitentan 50 mg/kg daily): 0.87 nmol/mg
P450 (total, liver microsomes) ([3]; female dogs, macitentan 500 mg/kg daily): 0.84 nmol/mg
P450 (total, liver microsomes) ([3]; male dogs, macitentan 5 mg/kg daily): 0.50 nmol/mg
P450 (total, liver microsomes) ([3]; male dogs, macitentan 50 mg/kg daily): 0.73 nmol/mg
P450 (total, liver microsomes) ([3]; male dogs, macitentan 500 mg/kg daily): 1.00 nmol/mg
Upregulation of Cyp2c6 mRNA ([5]; female rats, 50 mg/kg daily, relative to vehicle control): 2.78 ± 0.95
Upregulation of Cyp2c6 mRNA ([5]; female rats, 150 mg/kg daily, relative to vehicle control): 4.21 ± 0.51
Upregulation of Cyp2c6 mRNA ([5]; female rats, 450 mg/kg daily, relative to vehicle control): 4.35 ± 1.54
Upregulation of Cyp2c6 mRNA ([5]; female rats, 1500 mg/kg daily, relative to vehicle control): 3.29 ± 0.77
Upregulation of Cyp2c6 mRNA ([5]; male rats, 50 mg/kg daily, relative to vehicle control = 1.00): 6.21 ± 1.02
Upregulation of Cyp2c6 mRNA ([5]; male rats, 150 mg/kg daily, relative to vehicle control): 4.36 ± 1.96
Upregulation of Cyp2c6 mRNA ([5]; male rats, 450 mg/kg daily, relative to vehicle control): 9.53 ± 1.26
Upregulation of Cyp2c6 mRNA ([5]; male rats, 1500 mg/kg daily, relative to vehicle control): 9.20 ± 3.29
aqueous solubility [8]: low aqueous solubility
Upregulation of Cyp3a2 mRNA ([10]; 50 mg/kg daily, relative to vehicle control = 1.00): 3.65 ± 1.03
Upregulation of Cyp3a2 mRNA ([10]; 150 mg/kg daily, relative to vehicle control): 4.53 ± 1.31
Upregulation of Cyp3a2 mRNA ([10]; 450 mg/kg daily, relative to vehicle control): 5.21 ± 1.33
Upregulation of Cyp3a2 mRNA ([10]; 1500 mg/kg daily, relative to vehicle control): 6.50 ± 2.40
P450 (total, liver microsomes) ([12]; female rats, macitentan 50 mg/kg daily): 1.05 nmol/mg
P450 (total, liver microsomes) ([12]; female rats, macitentan 150 mg/kg daily): 1.15 nmol/mg
P450 (total, liver microsomes) ([12]; female rats, macitentan 450 mg/kg daily): 1.18 nmol/mg
P450 (total, liver microsomes) ([12]; female rats, macitentan 1500 mg/kg daily): 0.90 nmol/mg
P450 (total, liver microsomes) ([12]; male rats, macitentan 50 mg/kg daily): 1.35 nmol/mg
P450 (total, liver microsomes) ([12]; male rats, macitentan 150 mg/kg daily): 1.41 nmol/mg
P450 (total, liver microsomes) ([12]; male rats, macitentan 450 mg/kg daily): 1.33 nmol/mg
P450 (total, liver microsomes) ([12]; male rats, macitentan 1500 mg/kg daily): 1.45 nmol/mg
